The values that follow come from ChEMBL document CHEMBL1933058, “5-(2-amino-pyrimidin-4-yl)-1H-pyrrole and 2-(2-amino-pyrimidin-4-yl)-1,5,6,7-tetrahydro-pyrrolo[3,2-c]pyridin-4-one derivatives as new classes of selective and orally available Polo-like kinase 1 inhibitors” (Bioorg Med Chem Lett, 2012).

Data set [1] relates to A2780. In words: Cell cycle arrest in human A2780 cells assessed as accumulation at G2/M phase at 0.05 to 5 uM after 24 hrs by FACS analysis. The data set is classed as functional, cell-based. The method, boiled down:
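A2780 cells were exposed for 24 h to 0.05, 0.5 or 5 µM. Cell-cycle distribution was read by flow cytometry (FACS), scoring G2-M accumulation. Nocodazole-treated cells served as positive control.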

Data set [2] in a line: Intrinsic clearance in human liver microsomes at 1 uM. The data set is classed as ADME, Microsome. The conditions noted are these: read-out: CLH.
Data set [3] is described as follows: Apparent permeability of the compound by PAMPA. The data set is classed as ADME.
Data set [4] deals with Aurora kinase B (Homo sapiens, UniProt Q96GD4). In words: Inhibition of Aurora-B.
The target of data set [5] is Serine/threonine-protein kinase PAK 4 (Homo sapiens, UniProt O96013). In words: Inhibition of PAK4.
Serine/threonine-protein kinase PAK 4, sequence (O96013 whole entry): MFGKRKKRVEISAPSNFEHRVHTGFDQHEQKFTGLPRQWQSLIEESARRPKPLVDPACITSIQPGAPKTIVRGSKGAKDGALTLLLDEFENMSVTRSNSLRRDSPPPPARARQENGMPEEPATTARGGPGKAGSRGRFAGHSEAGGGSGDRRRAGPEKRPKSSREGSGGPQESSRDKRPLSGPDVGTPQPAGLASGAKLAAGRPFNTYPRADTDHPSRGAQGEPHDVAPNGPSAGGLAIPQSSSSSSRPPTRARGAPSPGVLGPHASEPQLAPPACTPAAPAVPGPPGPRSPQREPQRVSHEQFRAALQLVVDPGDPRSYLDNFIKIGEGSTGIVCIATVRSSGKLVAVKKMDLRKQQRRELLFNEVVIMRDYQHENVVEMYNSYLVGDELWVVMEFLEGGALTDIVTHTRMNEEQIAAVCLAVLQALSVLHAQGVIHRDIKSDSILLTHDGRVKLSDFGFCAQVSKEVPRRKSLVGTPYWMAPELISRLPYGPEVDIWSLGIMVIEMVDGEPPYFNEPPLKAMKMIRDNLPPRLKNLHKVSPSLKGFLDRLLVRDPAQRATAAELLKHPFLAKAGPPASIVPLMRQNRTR
The target of data set [6] is Vascular endothelial growth factor receptor 2 (Homo sapiens, UniProt P35968). In words: Inhibition of VEGFR2.
Vascular endothelial growth factor receptor 2, sequence (P35968 whole entry): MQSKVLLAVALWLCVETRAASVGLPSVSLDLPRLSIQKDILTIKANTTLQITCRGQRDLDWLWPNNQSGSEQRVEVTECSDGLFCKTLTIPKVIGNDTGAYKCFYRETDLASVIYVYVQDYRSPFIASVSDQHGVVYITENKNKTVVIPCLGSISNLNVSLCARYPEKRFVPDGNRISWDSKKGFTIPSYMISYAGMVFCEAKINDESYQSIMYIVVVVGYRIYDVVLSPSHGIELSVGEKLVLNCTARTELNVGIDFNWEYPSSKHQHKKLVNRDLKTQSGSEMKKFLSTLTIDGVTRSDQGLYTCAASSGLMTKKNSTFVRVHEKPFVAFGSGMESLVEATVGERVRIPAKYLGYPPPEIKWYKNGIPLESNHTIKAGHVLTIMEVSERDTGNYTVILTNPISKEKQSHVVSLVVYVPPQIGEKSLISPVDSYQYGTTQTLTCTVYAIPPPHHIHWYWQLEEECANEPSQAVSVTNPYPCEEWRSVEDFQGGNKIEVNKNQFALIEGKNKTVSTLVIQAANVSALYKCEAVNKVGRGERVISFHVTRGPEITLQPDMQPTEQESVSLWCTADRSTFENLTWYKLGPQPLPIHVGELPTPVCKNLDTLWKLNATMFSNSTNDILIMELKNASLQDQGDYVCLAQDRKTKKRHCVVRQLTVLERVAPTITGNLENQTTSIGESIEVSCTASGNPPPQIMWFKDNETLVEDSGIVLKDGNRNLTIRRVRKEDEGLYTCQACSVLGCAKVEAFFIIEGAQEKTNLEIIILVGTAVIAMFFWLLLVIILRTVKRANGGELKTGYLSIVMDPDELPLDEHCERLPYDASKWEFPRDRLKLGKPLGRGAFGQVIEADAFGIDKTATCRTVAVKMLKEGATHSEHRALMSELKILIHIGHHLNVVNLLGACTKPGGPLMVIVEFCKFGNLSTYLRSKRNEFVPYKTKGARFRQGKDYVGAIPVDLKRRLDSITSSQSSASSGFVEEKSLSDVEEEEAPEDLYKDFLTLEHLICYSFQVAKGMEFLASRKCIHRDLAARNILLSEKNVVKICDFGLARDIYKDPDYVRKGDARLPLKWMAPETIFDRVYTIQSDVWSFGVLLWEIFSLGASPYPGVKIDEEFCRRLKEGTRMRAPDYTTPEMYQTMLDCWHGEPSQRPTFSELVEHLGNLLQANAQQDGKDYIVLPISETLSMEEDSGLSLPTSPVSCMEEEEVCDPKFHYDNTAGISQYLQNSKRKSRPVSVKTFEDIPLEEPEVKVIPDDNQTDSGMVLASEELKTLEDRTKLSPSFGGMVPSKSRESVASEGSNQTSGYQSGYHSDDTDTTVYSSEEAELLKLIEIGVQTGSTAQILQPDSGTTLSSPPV
Data set [7] deals with Cell division cycle 7-related protein kinase (Homo sapiens, UniProt O00311). In words: Inhibition of CDC7.
For data set [8], the system named is A-375. In words: Antiproliferative activity against human A375 cells. The data set is classed as functional, cell-based.
Data set [9] concerns the target Serine/threonine-protein kinase PLK3 (Homo sapiens, UniProt Q9H4B4). In words: Inhibition of PLK3.
The target of data set [10] is Mast/stem cell growth factor receptor Kit (Homo sapiens, UniProt P10721). In words: Inhibition of KIT.
A short description of data set [11]: Tmax in Nu/Nu Balb Harlan mouse at 10 mg/kg, po. The data set is classed as ADME, organism-based. Further details: dose 10 mg/kg, route oral. As to conditions: in vivo.
In data set [12] the target is Serine/threonine-protein kinase 26 (Homo sapiens, UniProt Q9P289). In words: Inhibition of MST4.
Data set [13] deals with Mitogen-activated protein kinase 14 (Homo sapiens, UniProt Q16539). In words: Inhibition of P38alpha.
Data set [14] can be described thus: Terminal half life in Nu/Nu Balb Harlan mouse at 10 mg/kg, po. The data set is classed as ADME, organism-based. Further details: dose 10 mg/kg, route oral. As to conditions: in vivo, read-out: beta t1/2 (converted).
Data set [15] deals with LNCaP. In words: Antiproliferative activity against human LNCAP cells. The data set is classed as functional, cell-based.
For data set [16], the system named is HCT-116. In words: Antiproliferative activity against human HCT116 cells. The data set is classed as functional, cell-based.
Data set [17] deals with Receptor-type tyrosine-protein kinase FLT3 (Homo sapiens, UniProt P36888). In words: Inhibition of FLT3.
Receptor-type tyrosine-protein kinase FLT3, sequence (P36888 whole entry): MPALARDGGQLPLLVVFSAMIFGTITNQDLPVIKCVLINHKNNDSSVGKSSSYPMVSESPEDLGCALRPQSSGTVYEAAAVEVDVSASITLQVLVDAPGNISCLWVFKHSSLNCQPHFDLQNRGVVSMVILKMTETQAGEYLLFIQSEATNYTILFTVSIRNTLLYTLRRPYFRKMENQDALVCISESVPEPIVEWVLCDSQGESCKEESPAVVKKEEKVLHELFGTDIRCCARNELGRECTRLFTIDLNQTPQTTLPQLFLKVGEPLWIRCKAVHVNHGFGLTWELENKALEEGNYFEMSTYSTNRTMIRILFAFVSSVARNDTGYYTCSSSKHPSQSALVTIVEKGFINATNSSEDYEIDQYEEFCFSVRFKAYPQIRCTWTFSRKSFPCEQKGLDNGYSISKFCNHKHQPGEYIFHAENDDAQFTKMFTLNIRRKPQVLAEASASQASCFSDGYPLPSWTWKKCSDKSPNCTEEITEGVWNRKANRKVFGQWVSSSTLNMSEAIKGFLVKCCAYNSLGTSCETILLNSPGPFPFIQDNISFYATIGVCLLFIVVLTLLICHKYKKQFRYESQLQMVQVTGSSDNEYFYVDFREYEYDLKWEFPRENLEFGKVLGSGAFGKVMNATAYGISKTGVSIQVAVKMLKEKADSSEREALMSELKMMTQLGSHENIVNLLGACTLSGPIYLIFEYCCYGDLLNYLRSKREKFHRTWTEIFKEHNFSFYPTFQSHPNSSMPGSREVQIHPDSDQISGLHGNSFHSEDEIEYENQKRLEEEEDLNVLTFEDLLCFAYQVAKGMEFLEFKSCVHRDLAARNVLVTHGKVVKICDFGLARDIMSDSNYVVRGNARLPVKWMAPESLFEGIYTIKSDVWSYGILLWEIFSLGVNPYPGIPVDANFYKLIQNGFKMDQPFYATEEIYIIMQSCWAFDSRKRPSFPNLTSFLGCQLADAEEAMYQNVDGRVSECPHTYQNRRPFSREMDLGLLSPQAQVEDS
The subject of data set [18] is A2780. In words: Cell cycle arrest in human A2780 cells assessed as induction of phospho Thr199 nucleophosmin level after 24 hrs by Western blotting analysis. The data set is classed as functional, cell-based. In outline: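 A2780 cells were treated for 24 h at 0.05, 0.5 and 5 µM, with nocodazole as positive control. Lysates were immunoblotted for pSer10 histone H3, pThr199 nucleophosmin, cyclin B1, cyclin A, PARP cleavage and caspase 3 activation.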

Data set [19] deals with MOLT-4. In words: Antiproliferative activity against human MOLT4 cells. The data set is classed as functional, cell-based.
A short description of data set [20]: Inhibition of NIM.
The target in data set [21] is Insulin-like growth factor 1 receptor (Homo sapiens, UniProt P08069). In words: Inhibition of IGFR1.
The target of data set [22] is Mitogen-activated protein kinase 1 (Homo sapiens, UniProt P28482). In words: Inhibition of ERK2.
Data set [23] deals with Proto-oncogene tyrosine-protein kinase receptor Ret (Homo sapiens, UniProt P07949). In words: Inhibition of RET.
Proto-oncogene tyrosine-protein kinase receptor Ret, sequence (P07949 whole entry): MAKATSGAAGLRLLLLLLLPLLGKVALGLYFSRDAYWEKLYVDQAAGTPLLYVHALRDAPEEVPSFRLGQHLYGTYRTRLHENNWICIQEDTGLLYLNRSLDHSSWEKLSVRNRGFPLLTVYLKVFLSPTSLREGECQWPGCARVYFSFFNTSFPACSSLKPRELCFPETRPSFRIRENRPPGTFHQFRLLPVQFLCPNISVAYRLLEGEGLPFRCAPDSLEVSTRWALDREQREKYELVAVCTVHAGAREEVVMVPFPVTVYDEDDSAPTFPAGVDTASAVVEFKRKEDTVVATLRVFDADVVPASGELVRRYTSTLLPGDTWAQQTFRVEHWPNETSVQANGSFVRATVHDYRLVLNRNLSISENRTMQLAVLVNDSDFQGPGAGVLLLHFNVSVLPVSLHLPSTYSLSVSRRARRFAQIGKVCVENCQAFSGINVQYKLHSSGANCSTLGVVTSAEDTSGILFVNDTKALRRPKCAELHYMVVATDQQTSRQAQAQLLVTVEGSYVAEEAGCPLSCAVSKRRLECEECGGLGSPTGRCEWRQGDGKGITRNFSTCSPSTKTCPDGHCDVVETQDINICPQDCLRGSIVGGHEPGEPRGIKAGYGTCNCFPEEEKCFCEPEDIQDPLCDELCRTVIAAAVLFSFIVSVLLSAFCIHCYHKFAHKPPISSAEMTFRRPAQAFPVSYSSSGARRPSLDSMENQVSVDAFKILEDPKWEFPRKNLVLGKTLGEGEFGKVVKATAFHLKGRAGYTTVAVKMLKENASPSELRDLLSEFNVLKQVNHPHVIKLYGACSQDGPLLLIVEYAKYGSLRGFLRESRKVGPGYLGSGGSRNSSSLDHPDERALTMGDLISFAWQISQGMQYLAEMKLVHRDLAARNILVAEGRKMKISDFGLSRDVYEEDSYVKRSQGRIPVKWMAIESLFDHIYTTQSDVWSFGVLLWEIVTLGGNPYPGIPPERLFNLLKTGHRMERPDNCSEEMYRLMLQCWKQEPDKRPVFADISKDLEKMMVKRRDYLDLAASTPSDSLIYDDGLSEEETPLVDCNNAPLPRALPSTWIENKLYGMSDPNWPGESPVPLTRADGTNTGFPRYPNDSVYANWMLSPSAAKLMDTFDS
For data set [24], the target named is Inhibitor of nuclear factor kappa-B kinase subunit beta (Homo sapiens, UniProt O14920). In words: Inhibition of IKK2.
Inhibitor of nuclear factor kappa-B kinase subunit beta, sequence (O14920 whole entry): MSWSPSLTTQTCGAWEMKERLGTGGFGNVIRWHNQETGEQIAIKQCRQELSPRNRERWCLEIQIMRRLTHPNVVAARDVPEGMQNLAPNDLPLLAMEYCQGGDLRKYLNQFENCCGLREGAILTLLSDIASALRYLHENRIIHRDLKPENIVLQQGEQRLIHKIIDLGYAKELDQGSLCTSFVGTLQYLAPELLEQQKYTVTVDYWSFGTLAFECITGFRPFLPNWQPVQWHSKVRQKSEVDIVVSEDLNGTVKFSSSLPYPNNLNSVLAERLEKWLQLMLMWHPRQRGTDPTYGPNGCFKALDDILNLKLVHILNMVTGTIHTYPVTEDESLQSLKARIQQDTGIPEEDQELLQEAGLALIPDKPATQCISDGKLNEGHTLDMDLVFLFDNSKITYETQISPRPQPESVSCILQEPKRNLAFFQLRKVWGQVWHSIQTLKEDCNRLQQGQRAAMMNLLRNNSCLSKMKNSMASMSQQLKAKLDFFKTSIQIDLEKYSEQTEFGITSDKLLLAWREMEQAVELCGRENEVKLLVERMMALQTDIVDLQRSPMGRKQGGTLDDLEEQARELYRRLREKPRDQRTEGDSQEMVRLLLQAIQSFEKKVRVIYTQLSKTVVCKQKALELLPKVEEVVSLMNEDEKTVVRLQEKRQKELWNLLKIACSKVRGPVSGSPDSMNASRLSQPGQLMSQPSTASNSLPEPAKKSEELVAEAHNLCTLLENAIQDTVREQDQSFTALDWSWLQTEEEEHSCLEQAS

Activity calls are given as the source filed them. The calls are words filed in the database; no cut-off is given here.

Regarding `CN1CCN(c2ccc(OC(F)(F)F)c(Nc3nccc(-c4cc5c(n4C)CCNC5=O)n3)c2)CC1`, in data set [1], the outcome was Active. Further, the CLint scaled at 1 µM in [2] stood at 16.5 mL/min/kg. In addition, the apparent permeability (Papp) in data set [3] is 5.79 ×10⁻⁶ cm/s. Also, the concentration for half-maximal inhibition (IC50) in data set [4] is above 10 µM; in [5] it was above 10 µM; in data set [6], above 10 µM; in data set [7], above 10 µM; in data set [8], 0.027 µM; in data set [9], above 10 µM. The half-maximal inhibitory concentration (IC50) in [10] was above 10 µM; in data set [12] it was above 10 µM; in [13], above 10 µM; in [15], 0.026 µM; in [16], 0.032 µM; in [17], 0.659 µM. Also, the IC50 in data set [19] was 0.017 µM; in [20] it was above 10 µM; in data set [21] it was above 10 µM; in data set [22] it was above 10 µM; in [23], above 10 µM; in data set [24] it was above 10 µM. The Tmax in data set [11] was 1.5 h. Further, the half-life in data set [14] is 1.4 h. The Activity entry in [18] was “Dose-dependent effect”.
